The source made the active and inactive calls. The rule behind the calls is not given here.
Experiments:
[1] = molecular target: Mitogen-activated protein kinase 8 (Homo sapiens) (UniProt P45983); assay: Inhibition of JNK1 (unknown origin) at 3 uM in presence of ATP by kinase assay
MDA-MB-231 [2] = assay: Antimigratory activity against human MDA-MB-231 cells assessed as inhibition of cell migration at 5 uM and measured upto 24 hrs by scratch wound healing assay; format: functional, cell-based
Procedure, shortened: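 Scratch wound-healing: A549 or MDA-MB-231 monolayers wounded, then exposed to 5 μM compound or DMSO; wound imaged at 6 and 24 h; percentage change in wound area quantified by image analysis at each time point.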

[3] = molecular target: T1, MAP kinase-interacting serine/threonine-protein kinase 1 (Homo sapiens, UniProt Q9BUB5); assay: Inhibition of MNK1 (unknown origin) at 3 uM in presence of ATP by kinase assay
Procedure, shortened: (§1)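 Single-point kinase profiling: inhibitor tested at 3 μM against a panel of 60 kinases from different families, activity presented as heatmap.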
Target sequence in this assay (Q9BUB5 whole entry, looked up): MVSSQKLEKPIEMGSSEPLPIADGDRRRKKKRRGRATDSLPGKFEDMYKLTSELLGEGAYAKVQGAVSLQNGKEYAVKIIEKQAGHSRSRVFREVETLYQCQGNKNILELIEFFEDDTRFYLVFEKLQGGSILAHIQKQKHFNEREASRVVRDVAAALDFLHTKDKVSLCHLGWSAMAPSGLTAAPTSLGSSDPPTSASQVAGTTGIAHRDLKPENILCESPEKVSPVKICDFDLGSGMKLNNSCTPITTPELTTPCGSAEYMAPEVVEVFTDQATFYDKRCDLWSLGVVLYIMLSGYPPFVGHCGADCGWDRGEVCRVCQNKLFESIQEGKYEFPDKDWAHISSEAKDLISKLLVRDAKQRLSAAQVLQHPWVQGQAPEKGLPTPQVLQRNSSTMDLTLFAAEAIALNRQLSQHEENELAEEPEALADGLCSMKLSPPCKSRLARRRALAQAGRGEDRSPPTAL

[4] = molecular target: Eukaryotic translation initiation factor 4E (Homo sapiens) (UniProt P06730); assay: Inhibition of eIF4E phosphorylation in human MDA-MB-231 cells at 5 uM and measured upto 96 hrs by Western blot analysis; format: cell-based
Sequence of Eukaryotic translation initiation factor 4E (Homo sapiens) (P06730 whole entry): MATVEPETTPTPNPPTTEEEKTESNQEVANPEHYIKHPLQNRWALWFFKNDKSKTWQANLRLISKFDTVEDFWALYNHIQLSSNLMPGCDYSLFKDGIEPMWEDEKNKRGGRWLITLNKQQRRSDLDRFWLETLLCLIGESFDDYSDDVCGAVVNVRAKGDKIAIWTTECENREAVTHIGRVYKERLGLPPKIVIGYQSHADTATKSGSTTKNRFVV
Procedure, shortened: (§2)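 Cells maintained with compound at 5 μM for up to 6 days for cell counts; eIF4E phosphorylation followed by immunoblot for up to 96 h.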

Homo sapiens = species: Homo sapiens; assay: Inhibition of QIK (unknown origin) at 3 uM in presence of ATP by kinase assay; procedure, shortened: as §1
MEF = assay: Inhibition of MNK in MNK1 knockout mouse MEF cells assessed as inhibition of eIF4E phosphorylation at 1 uM incubated for 2 hrs by Western blot analysis; format: cell-based
Procedure, shortened: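 MEFs lacking MNK1 or MNK2 (wild-type for comparison) treated 2 h at indicated concentrations; lysates immunoblotted for p-eIF4E, which reflects the remaining MNK isoform; quantified from three independent experiments, SEM.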

A549 [5] = assay: Induction of cell cycle arrest in human A549 cells assessed as accumulation of cells at G0/G1 phase at 5 uM incubated for 20 hrs by propidium iodide staining based flow cytometry (Rvb=70.9%); format: functional
mTORC1 (Homo sapiens) = mTORC1 (Homo sapiens) (UniProt P42345+Q8N122+Q9BVC4); assay: Inhibition of mTORC1 in human LNCaP C4-2B cells assessed as inhibition of phosphorylation of S6K at Thr389 at 5 uM incubated for 2 hrs by Western blot analysis; format: cell-based
Procedure, shortened: (§3)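 C4-2B prostate cancer cells treated with inhibitor; lysates probed by Western blot for p-eIF4E, p-S6K (Thr389), p-rpS6 (Ser240/244) and p-AKT (Ser473).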

[6] = Clearance in mouse at 50 mg/kg, po and measured upto 24 hrs; format: ADME, organism-based; details: in vivo
[7] = system: MAP kinase-interacting kinase MNK1/2 (Homo sapiens); assay: Inhibition of MNK in human LNCaP C4-2B cells assessed as inhibition of eIF4E phosphorylation at 5 uM incubated for 2 hrs by Western blot analysis
[8] = molecular target: Eukaryotic translation initiation factor 4E (Homo sapiens) (UniProt P06730); assay: Inhibition of eIF4E phosphorylation in human A549 cells at 5 uM and measured upto 96 hrs by Western blot analysis; format: cell-based; procedure, shortened: as §2
[9] = AUC (0-t) in mouse at 25 mg/kg, iv and measured upto 24 hrs; format: ADME, organism-based; parameters: time < 24 hrs, dose 25 mg/kg, route iv; details: in vivo
MDA-MB-231 [10] = assay: Downregulation of MMP-3 in human MDA-MB-231 cells at 5 uM incubated for 24 hrs by Western blot anlaysis; format: functional, cell-based
Procedure, shortened: (§4)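 A549 and MDA-MB-231 cells treated 24 h with 5 μM; lysates resolved by SDS-PAGE and immunoblotted for cyclin B1, cyclin D3 and MMP-3.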

A549 [11] = assay: Induction of cell cycle arrest in human A549 cells assessed as accumulation of cells at S phase at 5 uM incubated for 20 hrs by propidium iodide staining based flow cytometry (Rvb=13.6%); format: functional
MDA-MB-231 [12] = assay: Induction of cell cycle arrest in human MDA-MB-231 cells assessed as decrease in cyclin D3 level at 5 uM incubated for 24 hrs by Western blot analysis; format: functional, cell-based; procedure, shortened: as §4
[13] = molecular target: T1, MAP kinase-interacting serine/threonine-protein kinase 1; assay: Inhibition of MNK1 (unknown origin) incubated for 60 mins using CREB as substrate in presence of ATP by LANCE Ultra kinase assay
Target sequence in this assay (Q9BUB5 whole entry): as the sequence (Q9BUB5 whole entry, looked up) above

[14] = system: MAP kinase-interacting kinase MNK1/2 (Homo sapiens); assay: Inhibition of MNK in human A549 cells assessed as reduction in IL-8 level at 1 to 10 uM incubated for 48 hrs by ELISA; details: dose 1-10 µM
A549 [15] = assay: Induction of cell cycle arrest in human A549 cells assessed as accumulation of cells at G0/G1 phase at 5 uM incubated for 16 hrs by propidium iodide staining based flow cytometry (Rvb=75.4%); format: functional
[16] = molecular target: T2, MAP kinase-interacting serine/threonine-protein kinase 2 (Homo sapiens, UniProt Q9HBH9); assay: Inhibition of MNK2 (unknown origin) incubated for 60 mins using CREB as substrate in presence of ATP by LANCE Ultra kinase assay
Target sequence in this assay (Q9HBH9 whole entry): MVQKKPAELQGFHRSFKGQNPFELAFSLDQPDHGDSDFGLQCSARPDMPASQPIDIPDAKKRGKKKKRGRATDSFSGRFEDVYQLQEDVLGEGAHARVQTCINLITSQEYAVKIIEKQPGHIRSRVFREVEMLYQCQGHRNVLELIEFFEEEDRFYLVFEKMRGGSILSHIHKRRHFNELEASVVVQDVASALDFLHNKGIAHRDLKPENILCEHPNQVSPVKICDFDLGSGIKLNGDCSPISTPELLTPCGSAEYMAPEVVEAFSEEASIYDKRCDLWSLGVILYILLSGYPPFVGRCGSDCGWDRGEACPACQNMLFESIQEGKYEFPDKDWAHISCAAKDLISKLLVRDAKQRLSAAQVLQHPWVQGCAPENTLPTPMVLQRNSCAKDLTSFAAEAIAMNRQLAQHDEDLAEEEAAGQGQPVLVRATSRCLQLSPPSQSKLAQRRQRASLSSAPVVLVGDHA

[17] = AUC (0-t) in mouse at 50 mg/kg, po and measured upto 24 hrs; format: ADME, organism-based; parameters: dose 50 mg/kg, time < 24 hrs, route po; details: in vivo
3T3-L1 = assay: Inhibition of MNK in mouse 3T3-L1 cells assessed as inhibition of eIF4E phosphorylation at 5 uM incubated for 2 hrs by Western blot analysis; format: cell-based
Procedure, shortened: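 Mouse 3T3-L1 cells exposed to compound at 5 μM for 2 h; lysates resolved by SDS-PAGE and immunoblotted for phospho-eIF4E. Reference MNK inhibitor run in parallel at 1 μM.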

A549 [18] = assay: Antitumor activity against human A549 cells xenografted in BALB/C nude mouse assessed as reduction in tumor volume at 75 to 150 mg/kg, po QD for 14 days; format: functional, organism-based; details: dose 75-150 mg/kg, time 14.0 day
Procedure, shortened: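 A549 xenografts in nude mice; compound given orally once daily at 75 or 150 mg/kg for 14 days, irinotecan reference at 3 mg/kg; tumor growth tracked as T/C ratio (relative tumor proliferation rate); body weight monitored.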

[19] = Cmax in mouse at 25 mg/kg, iv and measured upto 24 hrs; format: ADME, organism-based; parameters: dose 25 mg/kg, time < 24 hrs, route iv; details: in vivo
[20] = system: MAP kinase-interacting kinase MNK1/2 (Homo sapiens); assay: Inhibition of MNK in human PC-3 cells assessed as inhibition of eIF4E phosphorylation at 3 uM incubated for 2 hrs by Western blot analysis
[21] = Half life in mouse at 50 mg/kg, po and measured upto 24 hrs; format: ADME, organism-based; details: in vivo
[22] = molecular target: T2, MAP kinase-interacting serine/threonine-protein kinase 2; assay: Inhibition of MNK2 (unknown origin) at 3 uM in presence of ATP by kinase assay; procedure, shortened: as §1
Target sequence in this assay (Q9HBH9 whole entry, looked up): as the sequence (Q9HBH9 whole entry) above

MV4-11 = assay: Induction of cell cycle arrest in human MV4-11 cells assessed as decrease in cyclin B1 level at 3 uM incubated for 24 hrs by Western blot analysis
mTORC2 (Homo sapiens) = mTORC2 (Homo sapiens) (UniProt P42345+Q6R327+Q9BVC4+Q9BPZ7); assay: Inhibition of mTORC2 in human LNCaP C4-2B cells assessed as inhibition of phosphorylation of AKT at Ser473 at 5 uM incubated for 2 hrs by Western blot analysis; format: cell-based; procedure, shortened: as §3

Sequence of Mitogen-activated protein kinase 8 (Homo sapiens) (P45983 whole entry): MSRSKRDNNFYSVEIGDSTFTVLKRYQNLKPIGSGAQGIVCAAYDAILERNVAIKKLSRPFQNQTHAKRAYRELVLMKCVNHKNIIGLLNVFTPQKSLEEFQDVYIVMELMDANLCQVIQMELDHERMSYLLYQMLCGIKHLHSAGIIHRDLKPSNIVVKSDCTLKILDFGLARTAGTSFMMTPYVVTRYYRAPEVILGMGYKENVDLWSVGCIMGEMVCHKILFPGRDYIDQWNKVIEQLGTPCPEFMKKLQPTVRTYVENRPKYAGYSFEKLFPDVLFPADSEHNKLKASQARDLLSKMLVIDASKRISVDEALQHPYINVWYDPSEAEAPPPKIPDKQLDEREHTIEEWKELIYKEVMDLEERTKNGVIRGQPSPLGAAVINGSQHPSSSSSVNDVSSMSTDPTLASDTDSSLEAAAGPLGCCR

## CN1CCN(C(=O)c2ccc(-c3nn4c(-c5ccc(C#N)cc5)cnc4s3)cc2)CC1
[1]
  inhibition: Active
MDA-MB-231 [2]
  Activity: Active
[3]
  inhibition: 100%
[4]
  inhibition: Active
Homo sapiens
  inhibition: Active
MEF
  inhibition: Active
A549 [5]
  Activity: 91.4%
mTORC1 (Homo sapiens)
  inhibition: inactive
[6]
  CL/F: 8.45 mL/min/kg
[7]
  inhibition: Active
[8]
  inhibition: Active
[9]
  AUC(0-t) at 24 h: 80900 ng·h/mL
MDA-MB-231 [10]
  Activity: Active
A549 [11]
  Activity: 3.3%
MDA-MB-231 [12]
  Activity: Active
[13]
  IC50: 11.5 nM
[14]
  inhibition: Active
A549 [15]
  Activity: 89.6%
[16]
  IC50: 8.6 nM
[17]
  AUC(0-t) at 24 h: 98500 ng·h/mL
3T3-L1
  inhibition: Active
A549 [18]
  Activity: Dose-Dependent Effect
[19]
  Cmax: 32100 ng/mL
[20]
  inhibition: Active
[21]
  half-life: 4.42 h
[22]
  inhibition: 100%
MV4-11
  Activity: Active
mTORC2 (Homo sapiens)
  inhibition: inactive
